Reference: publication PMC5402717 (Pain, 2017)
Entries after “also recorded” stand apart in the source; their conditions may differ.

Tests used:
[1] = biological target: PKG-1α; conditions: cited from earlier work
[2] = General observation for abnormalities or deficits; format: in vivo, rat; conditions: N46-injected rats
[3] = Heart rate and blood pressure monitoring after N46 injection; format: in vivo, rat; conditions: injected 1uM N46, monitored 30 minutes; data not shown
Method in brief: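 Heart rate and systolic and diastolic blood pressure recorded for a 30 min baseline, then 1uM test compound injected and monitoring continued for 30 min.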

[4] = system: panel of 274 kinases; test: Kinase panel screening, overall selectivity; format: biochemical
[5] = Stability of N46 in plasma in vitro; format: in vitro ADME; conditions: rat plasma, 37°C
[6] = biological target: cardiac hERG potassium channel (Homo sapiens, UniProt Q12809); test: hERG tail current recording; format: cell-based
Method in brief: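 hERG tail currents evoked by a voltage protocol applied every 10 s. Test compound applied cumulatively at 0.1, 0.3, 1.0, 3, 10 and 30 μM, 5 min per concentration, with 1 μM cisapride as positive control. Mean percent inhibition from 13 cells gave a 6-point curve, from which IC50 was calculated.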

[7] = system: Sprague-Dawley rats; test: MIA-induced osteoarthritic knee joint pain; format: in vivo, rat; conditions: 5 nmol intra-articular 14 days after MIA
Method in brief: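 Baseline hind-limb weight bearing taken on day 0. Rats then received 3 mg MIA in 50 μL saline into the right knee and saline into the left. At 14 days, 5 nmol test compound or quarter-saline vehicle (50 μL) was given intra-articularly. Incapacitance tester: paw force averaged over 5 s, 3 trials per point, expressed as percent difference between limbs.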

[8] = system: Sprague-Dawley rats; test: CFA-induced thermal hyperalgesia; format: in vivo, rat
Method in brief: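 Male Sprague-Dawley rats (250-300 g) given 100 μL CFA intraplantar; one day later, test compound was given intrathecally at L4/L5 (15 μL, 1% DMSO/saline, saline flush) or into the tail vein (1 mL, quarter normal saline), vs vehicle. Hargreaves radiant heat test: glass at 30°C, 30 min acclimation, baseline latency ~10 s, 20 s cutoff. Both paws tested the following day, double-blind.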

[9] = Tissue distribution of N46 in vivo; conditions: rat, tail vein injection
Method in brief: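 Test compound injected into the rat tail vein. Tissues homogenized in 0.1N sodium carbonate (2 mL) plus methanol (6 mL), centrifuged, and supernatant analyzed by LC/MS. C18 column, acetonitrile-water gradient 0-100% over 20 min, detection at 220 nm. Results corrected for % recovery using spiked standard curves.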

[10] = biological target: T1, purified bovine PKG-1α (Bos taurus, UniProt P00516); test: In vitro protein kinase G assay; format: biochemical; conditions: for IC50: IC50 for PKG-1α
T1 sequence (P00516 1-671): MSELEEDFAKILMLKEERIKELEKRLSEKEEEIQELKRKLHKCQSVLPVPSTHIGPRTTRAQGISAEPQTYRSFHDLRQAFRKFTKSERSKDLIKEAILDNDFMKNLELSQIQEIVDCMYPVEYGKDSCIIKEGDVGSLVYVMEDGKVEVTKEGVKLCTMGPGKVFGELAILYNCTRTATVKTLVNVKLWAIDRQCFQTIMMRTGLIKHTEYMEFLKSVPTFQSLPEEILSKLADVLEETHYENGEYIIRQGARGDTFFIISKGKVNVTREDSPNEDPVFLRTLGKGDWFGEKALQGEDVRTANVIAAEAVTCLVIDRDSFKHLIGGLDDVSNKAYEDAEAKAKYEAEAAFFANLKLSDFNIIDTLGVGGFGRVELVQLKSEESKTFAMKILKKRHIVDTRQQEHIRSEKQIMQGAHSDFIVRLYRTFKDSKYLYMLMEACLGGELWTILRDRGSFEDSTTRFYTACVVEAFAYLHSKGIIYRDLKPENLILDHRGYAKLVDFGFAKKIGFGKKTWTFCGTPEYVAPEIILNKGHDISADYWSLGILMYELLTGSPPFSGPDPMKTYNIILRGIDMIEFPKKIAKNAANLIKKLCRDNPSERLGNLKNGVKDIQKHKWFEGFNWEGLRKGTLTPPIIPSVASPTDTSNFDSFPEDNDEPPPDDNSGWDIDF
Method in brief: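 Reaction started with 10 μM [32P]-ATP, run 20 min at 37°C, stopped with 50 mM EDTA. Peptide captured on phosphocellulose filters, counted by β-scintillation. IC50s are single determinations in duplicate.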

[11] = biological target: recombinant catalytic domain of human PKA (Homo sapiens, UniProt P17612); test: In vitro cAMP-dependent kinase; format: biochemical
Method in brief: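 Recombinant human PKA catalytic domain with kemptide substrate; activity measured as 32P incorporation from [γ-32P]ATP in Tris buffer. Labeled peptide captured on cellulose phosphate filters and counted by β-scintillation. IC50s are single determinations run in duplicate.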

[12] = system: Sprague-Dawley rats; test: Capsaicin-induced mechanical hypersensitivity; format: in vivo, rat; conditions: 10 nmol N46 into hind paw, no capsaicin
Method in brief: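 Male Sprague-Dawley rats given 10 nmol test compound intraplantar, without capsaicin. von Frey hairs (0.4-15 g) applied for ~6 s each, up-down sequence starting at 2 g. 50% paw withdrawal threshold calculated by the Chaplan method at set times after injection; n = 15 per group; double-blind.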

[13] = system: PKG-1α; test: PKG-1α activity in sciatic nerve segment after capsaicin injection; format: in vivo, rat; conditions: capsaicin 0.1 μM under the perineurium of the sciatic nerve, 30 minutes
Method in brief: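 Capsaicin (0.1 μM) injected under the sciatic nerve perineurium, with an equal vehicle volume into the contralateral nerve. After 30 min, the 1 cm segment containing the injection site was harvested and homogenized. Equal-protein samples were assayed for PKG-1α activity; N = 4.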

Chain of cardiac hERG potassium channel (Q12809 whole entry): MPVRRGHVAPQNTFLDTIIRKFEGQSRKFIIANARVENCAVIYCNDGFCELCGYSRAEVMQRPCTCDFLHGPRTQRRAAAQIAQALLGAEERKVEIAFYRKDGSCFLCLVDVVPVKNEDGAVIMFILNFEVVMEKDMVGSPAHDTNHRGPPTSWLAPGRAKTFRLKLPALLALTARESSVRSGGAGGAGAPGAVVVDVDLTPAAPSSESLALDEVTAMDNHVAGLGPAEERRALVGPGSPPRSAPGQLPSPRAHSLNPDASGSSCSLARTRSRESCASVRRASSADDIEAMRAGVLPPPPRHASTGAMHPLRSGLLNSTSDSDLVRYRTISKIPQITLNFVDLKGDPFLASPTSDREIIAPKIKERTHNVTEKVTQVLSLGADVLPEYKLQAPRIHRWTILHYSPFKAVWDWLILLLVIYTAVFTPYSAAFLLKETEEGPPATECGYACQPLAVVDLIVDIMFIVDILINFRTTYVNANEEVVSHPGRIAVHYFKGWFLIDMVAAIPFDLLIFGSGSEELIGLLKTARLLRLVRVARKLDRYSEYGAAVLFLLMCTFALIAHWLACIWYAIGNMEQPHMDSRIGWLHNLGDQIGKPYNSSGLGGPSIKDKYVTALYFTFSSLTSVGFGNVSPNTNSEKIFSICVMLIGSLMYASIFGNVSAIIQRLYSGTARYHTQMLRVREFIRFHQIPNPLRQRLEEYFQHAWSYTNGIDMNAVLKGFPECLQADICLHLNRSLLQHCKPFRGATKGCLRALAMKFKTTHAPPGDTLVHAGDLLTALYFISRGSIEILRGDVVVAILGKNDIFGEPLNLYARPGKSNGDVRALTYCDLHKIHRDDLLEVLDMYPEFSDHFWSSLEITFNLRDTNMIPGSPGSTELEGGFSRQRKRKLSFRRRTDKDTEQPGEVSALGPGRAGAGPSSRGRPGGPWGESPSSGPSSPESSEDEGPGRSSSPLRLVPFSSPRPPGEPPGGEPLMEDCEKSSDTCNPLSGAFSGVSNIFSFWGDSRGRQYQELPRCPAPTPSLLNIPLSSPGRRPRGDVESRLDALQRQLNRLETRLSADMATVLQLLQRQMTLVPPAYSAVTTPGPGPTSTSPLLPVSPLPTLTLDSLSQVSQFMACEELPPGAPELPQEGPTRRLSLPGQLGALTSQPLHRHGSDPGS

Structure (SMILES): COC(=O)[C@@]1(OC)C[C@H]2O[C@]1(C)n1c3ccccc3c3c4c(c5c6ccccc6n2c5c31)C(=O)N(C)C4 [KT5823]
- Ki [1]: 234 nM

Structure (SMILES): CCCOc1ccc(OC)c(F)c1C(=O)c1ccc(C(=O)N[C@@H]2CNC[C@H]2NC(=O)c2ccc3[nH]ncc3c2)cc1 [N46, N-((3R,4R)-4-(4-(2-fluoro-3-methoxy-6-propoxybenzoyl)benzamido)pyrrolidin-3-yl)-1H-indazole-5-carboxamide]
- sedation [2]: no evidence of sedation
- heart rate and systolic and diastolic blood pressure [3]: no significant effect
- number of kinases inhibited more than 50% ([4]; 750 nM N46): 12
- off-target hit rate (kinases inhibited by more than 50%) ([4]; 12 out of 274, dose of N46 where PKG-1 was inhibited 100%): 4.4%
- stability in plasma (time stable) [5]: at least 7 hours
- IC50 [6]: 4470 nM
- duration of relief after a single injection [7]: 7 days
- weight bearing distribution ([7]; days 15 and 21, vs vehicle): significant improvement in weight bearing distribution; also recorded: significantly reversed the MIA-induced shift in weight bearing
- thermal hyperalgesia (PWL), CFA-injected paw ([8]; 0.25 nmol intrathecal 1 day after CFA, measured post-CFA day 2, vs vehicle): marked reduction
- thermal hyperalgesia (PWL), CFA-injected paw ([8]; 1 nmol into the tail vein 1 day after CFA, 24 hours later, vs vehicle): significantly increased the PWL; also recorded: significantly reduced the heat hyperalgesia
- duration of relief after a single injection ([8]; CFA model): at least 24 hours
- thermal threshold, contralateral noninflamed paw ([8]; N46 intrathecal): no significant changes
- presence in the CNS [9]: not detected in the CNS
- fold difference of IC50, PKA versus PKG-1α [10]: 714 fold
- IC50 [10]: 7.5 nM
- IC50 ([10]; 10 μM ATP, 37°C, 20 minutes): 7 nM
- type of inhibition of PKG-1α (kinetic studies) ([10]; data not shown): noncompetitive inhibitor
- IC50 [11]: 5000 nM
- mechanical threshold, N46 alone [12]: had no effect

Structure (SMILES): Nc1nc2c(nc(Sc3ccc(Cl)cc3)n2[C@@H]2O[C@@H]3CO[P@@](=O)(S)O[C@H]3[C@H]2O)c(=O)[nH]1 [RPG, Rp-8-pCPT-cGMPS, reference compound]
- Ki [1]: 500 nM
- thermal hyperalgesia (PWL), CFA-injected paw ([8]; 250 nmol intrathecal 1 day after CFA, PWL measured the following day, vs vehicle): alleviated significantly; also recorded: significant improvement in mean PWL
- thermal threshold, contralateral noninflamed paw ([8]; RPG intrathecal): no significant changes

Structure (SMILES): COc1cc(CNC(=O)CCCC/C=C/C(C)C)ccc1O [capsaicin]
- PKG-1α in the nerve segment that was active [13]: 40 ± 15%
